What was measured:
Mus musculus [1] = assay: Toxicity in mouse assessed as tail bleeding time at 200 mg/kg, po after 60 mins; type: organism-based; design: dose 200 mg/kg, route oral; conditions: in vivo, 1 h
In short: (§1)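 Male mice (18–22 g) were dosed orally, and bleeding time was recorded before dosing and at each post-dose time. Each mouse was held in a tube with its tail protruding, and a 2 mm tail cut was made. Blood was wiped away with tissue every 30 s until bleeding ceased, and the time was recorded. The comparison group received NS.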

Mus musculus [2] = assay: Toxicity in mouse assessed as tail bleeding time at 200 mg/kg, po after 30 mins; type: organism-based; design: dose 200 mg/kg, route oral; conditions: in vivo, 0.5 h; in short: as §1
Mus musculus [3] = assay: Inhibition of xylene-induced ear edema in Kunming mouse at 20 mg/kg, po after 2 hrs relative to control; type: functional
In short: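 Male Kunming mice (groups of 12; n = 11 per table footnote) were dosed orally as a suspension in 0.5% CMC, with CMC vehicle and positive control groups. After 30 min, 0.03 ml xylene went on both surfaces of the right ear, with the left ear as control. Mice were killed 2 h later. 7 mm ear punches were weighed, and edema was taken as right minus left weight. Groups were compared by one-way ANOVA, p < 0.05.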

Mus musculus [4] = assay: Toxicity in mouse assessed as tail bleeding time at 200 mg/kg, po after 90 mins; type: organism-based; design: dose 200 mg/kg, route oral; conditions: in vivo, 1.5 h; in short: as §1
Mus musculus [5] = assay: Toxicity in mouse assessed as tail bleeding time at 200 mg/kg, po after 45 mins; type: organism-based; design: dose 200 mg/kg, route oral; conditions: in vivo, 0.75 h; in short: as §1

SMILES | Activity (Mus musculus [1]) [s] | Activity (Mus musculus [2]) [s] | inhibition in vivo at 20 mg/kg (Mus musculus [3]) [%] | Activity (Mus musculus [4]) [s] | Activity (Mus musculus [5]) [s]
C[C@@H]1O[C@@H](c2ccc([N+](=O)[O-])cc2)OC[C@H]1NC(=O)c1ccccc1 | 117.2 | 118.4 | 57.4 | 118.9 | 119.2
O=C(Cc1ccccc1)N[C@H]1CCO[C@@H](c2ccc(Cl)cc2)OC1 | – | – | 24.4 | – | –
C[C@@H]1O[C@@H](c2ccccc2)OC[C@H]1NC(=O)c1ccccc1 | – | – | 43.9 | – | –
O=C(Cc1ccccc1)N[C@H]1CO[C@@H](c2ccc(Cl)cc2)OC1 | 119.5 | 117.9 | 43.6 | 118.4 | 119.2
Cc1ccc([C@H]2OC[C@@H](NC(=O)Cc3ccccc3)CO2)cc1 | 118.4 | 117.2 | 36.5 | 119.2 | 118.6
O=C(Cc1ccccc1)N[C@H]1CO[C@H](c2ccc([N+](=O)[O-])cc2)OC1 | 117.6 | 120.7 | 44.6 | 117.7 | 120.2
O=C(Cc1ccccc1)N[C@H]1CCCO[C@H](c2ccc([N+](=O)[O-])cc2)OC1 | – | – | 19.9 | – | –
O=C(Cc1ccccc1)N[C@H]1CCCO[C@@H](c2ccc([N+](=O)[O-])cc2)OC1 | – | – | 20.8 | – | –
O=C(Cc1ccccc1)N[C@H]1CCCO[C@H](c2ccc(Cl)cc2)OC1 | – | – | 23.1 | – | –
Cc1ccc([C@H]2OC[C@@H](NC(=O)c3ccccc3)[C@H](C)O2)cc1 | 119.8 | 120.9 | 46.1 | 118.7 | 121
O=C(Cc1ccccc1)N[C@H]1CCO[C@H](c2cccc([N+](=O)[O-])c2)OC1 | – | – | 20.1 | – | –
C[C@@H]1O[C@@H](c2cccc([N+](=O)[O-])c2)OC[C@H]1NC(=O)c1ccccc1 | 117.4 | 118.9 | 42 | 118.3 | 119.2
O=C(N[C@H]1CO[C@@H](c2ccc([N+](=O)[O-])cc2)OC1)c1ccccc1 | 120.6 | 119.4 | 44.2 | 119.4 | 118.7
O=C(Cc1ccccc1)N[C@H]1CO[C@H](c2ccc(Cl)cc2)OC1 | 119.5 | 117.9 | 42 | 118.4 | 119.2
O=C(N[C@H]1CCO[C@H](c2ccc(Cl)cc2)OC1)c1ccccc1 | – | – | 29.5 | – | –
O=C(Cc1ccccc1)N[C@H]1CO[C@H](c2ccccc2)OC1 | 117.8 | 118.5 | 37.8 | 118.9 | 119.3
O=C(N[C@H]1CCO[C@@H](c2ccc([N+](=O)[O-])cc2)OC1)c1ccccc1 | – | – | 20.2 | – | –
C[C@@H]1O[C@@H](c2ccc([N+](=O)[O-])cc2)OC[C@H]1NC(=O)Cc1ccccc1 | 117.9 | 117.8 | 55.8 | 117.2 | 118.5
O=C(N[C@H]1CO[C@H](c2ccc([N+](=O)[O-])cc2)OC1)c1ccccc1 | 118.6 | 119.5 | 48.7 | 118.9 | 117.7
O=C(Cc1ccccc1)N[C@H]1CCO[C@H](c2ccc([N+](=O)[O-])cc2)OC1 | – | – | 18.9 | – | –
O=C(Cc1ccccc1)N[C@H]1CCO[C@H](c2ccc(Cl)cc2)OC1 | – | – | 23.7 | – | –
C[C@@H]1O[C@H](c2ccc(Cl)cc2)OC[C@H]1NC(=O)c1ccccc1 | 118.7 | 119.6 | 47.1 | 118.6 | 118.6
O=C(Cc1ccccc1)N[C@H]1CO[C@H](/C=C/c2ccccc2)OC1 | – | – | 29.5 | – | –
O=C(N[C@H]1CCO[C@H](c2cccc([N+](=O)[O-])c2)OC1)c1ccccc1 | – | – | 20.8 | – | –
Cc1ccc([C@H]2OC[C@H](NC(=O)Cc3ccccc3)CO2)cc1 | 118.4 | 117.2 | 35.6 | 119.2 | 118.6

SMILES | Activity (Mus musculus [1]) [s] | Activity (Mus musculus [2]) [s] | inhibition in vivo at 20 mg/kg (Mus musculus [3]) [%] | Activity (Mus musculus [4]) [s] | Activity (Mus musculus [5]) [s]
O=C(Cc1ccccc1)N[C@H]1CCO[C@@H](c2ccc([N+](=O)[O-])cc2)OC1 | – | – | 19.6 | – | –
O=C(Cc1ccccc1)N[C@H]1CCCO[C@@H](c2cccc([N+](=O)[O-])c2)OC1 | – | – | 19.9 | – | –
O=C(N[C@H]1CCO[C@H](c2ccc([N+](=O)[O-])cc2)OC1)c1ccccc1 | – | – | 19.2 | – | –
C[C@@H]1O[C@H](c2cccc([N+](=O)[O-])c2)OC[C@H]1NC(=O)c1ccccc1 | 119.5 | 118.9 | – | 118.2 | 118.2
Cc1ccc([C@@H]2OC[C@@H](NC(=O)c3ccccc3)[C@H](C)O2)cc1 | 118.9 | 120.4 | 44.9 | 117.7 | 118.5
O=C(Cc1ccccc1)N[C@H]1CCCO[C@@H](c2ccc(Cl)cc2)OC1 | – | – | 23.7 | – | –
O=C(N[C@H]1CO[C@@H](c2cccc([N+](=O)[O-])c2)OC1)c1ccccc1 | 119.1 | 119.3 | 42.9 | 120.2 | 118.2
C[C@@H]1O[C@H](c2ccc([N+](=O)[O-])cc2)OC[C@H]1NC(=O)Cc1ccccc1 | 117.9 | 117.8 | 55.1 | 117.2 | 118.5
Cc1ccc([C@@H]2OC[C@@H](NC(=O)Cc3ccccc3)[C@@H](C)O2)cc1 | 119 | 117.9 | 42.3 | 118.5 | 118.6
C[C@@H]1O[C@@H](c2ccccc2)OC[C@H]1NC(=O)Cc1ccccc1 | 118.6 | 118.5 | 40 | 117.9 | 119
C[C@H]1O[C@@H](c2ccc(Cl)cc2)OC[C@H]1NC(=O)Cc1ccccc1 | 118.6 | 118.4 | 46.4 | 119 | 119.6
C[C@@H]1O[C@H](c2ccccc2)OC[C@H]1NC(=O)Cc1ccccc1 | 118.6 | 118.5 | 41.3 | 117.9 | 119
C[C@@H]1O[C@H](c2ccccc2)OC[C@H]1NC(=O)c1ccccc1 | 118.6 | 118.7 | 43.9 | 118.9 | 118.9
C[C@@H]1O[C@@H](c2ccc(Cl)cc2)OC[C@H]1NC(=O)c1ccccc1 | 118.5 | 118.3 | 56.4 | 118.7 | 118.9
C[C@@H]1O[C@H](c2cccc([N+](=O)[O-])c2)OC[C@H]1NC(=O)Cc1ccccc1 | 118.5 | 120.1 | 46.5 | 118.6 | 118.7
O=C(N[C@H]1CO[C@H](c2cccc([N+](=O)[O-])c2)OC1)c1ccccc1 | 118.4 | 118.8 | 45.2 | 118.7 | 118
O=C(N[C@H]1CO[C@@H](c2ccc(Cl)cc2)OC1)c1ccccc1 | 120.9 | 118 | 28.5 | 119.4 | 118.9
O=C(Cc1ccccc1)N[C@H]1CO[C@@H](c2cccc([N+](=O)[O-])c2)OC1 | 119.2 | 117.7 | 41.3 | 118.6 | 118.5
O=C(Cc1ccccc1)N[C@H]1CCO[C@@H](c2cccc([N+](=O)[O-])c2)OC1 | – | – | 21.2 | – | –
O=C(Cc1ccccc1)N[C@H]1CCCO[C@H](c2cccc([N+](=O)[O-])c2)OC1 | – | – | 19.2 | – | –
O=C(N[C@H]1CCO[C@@H](c2cccc([N+](=O)[O-])c2)OC1)c1ccccc1 | – | – | 21.8 | – | –
O=C(Cc1ccccc1)N[C@H]1CO[C@@H](/C=C/c2ccccc2)OC1 | – | – | 27.2 | – | –
C[C@@H]1O[C@H](/C=C/c2ccccc2)OC[C@H]1NC(=O)Cc1ccccc1 | – | – | 33.3 | – | –
O=C(N[C@H]1CCO[C@@H](c2ccc(Cl)cc2)OC1)c1ccccc1 | – | – | 28.2 | – | –
C[C@@H]1O[C@@H](/C=C/c2ccccc2)OC[C@H]1NC(=O)Cc1ccccc1 | – | – | 32.1 | – | –

Reference: ChEMBL document CHEMBL1149585, “Toward the development of chemoprevention agents. Part 1: Design, synthesis, and anti-inflammatory activities of a new class of 2,5-disubstituted-dioxacycloalkanes” (Bioorg Med Chem, 2007)
